According to PMC9371711 (Proceedings of the National Academy of Sciences of the …, 2022):

Legend:
U87-GFP/luc tumors [1] = assay: Orthotopic; assay type: in vivo, BALB/c nude mice
How it was run: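 2 × 10⁵ U87-GFP/luc cells were implanted into the right cerebral cortex. After 7 d, mice were randomised to test compound or vehicle (PBS, 5% DMSO, 5% solutol), n = 6 each, dosed daily i.p. for 14 d. IVIS bioluminescence was imaged twice weekly and body weight tracked. Tumour sections were scored for H&E tumour area, fluorescent integrin β3 intensity and TUNEL intensity.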

[2] = In vivo brain biodistribution, LC-MS/MS; parameters: species or system C57BL/6 mice; conditions: i.v., 30 min after dosing
[3] = test system: TB43, TB48, GBM59, GBM96 primary GBM cultures; assay: Proliferation of primary GBM cultures with EMA401, A3E, TMZ, CCK8; assay type: cell-based, human; conditions: for sensitivity of GBM96: GBM96 (lacks AGTR1), A3E 10 μM
U87-GFP/luc tumors [4] = assay: Subcutaneous U87-GFP/luc xenograft model of GBM; assay type: in vivo, NSG mice
How it was run: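 2 × 10⁶ U87-GFP/luc cells were injected into the flanks of NSG mice. Once tumours were established, mice were randomised to test compound, comparators or vehicle (PBS, 5% DMSO, 5% solutol), n = 7–9 per group, and treated for 21 d. Tumour volume and final tumour weight are reported as mean ± SEM.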

GBM96 spheroids = assay: Spheroid invasion in 50% Matrigel; assay type: cell-based, human; conditions: GBM96, dose-dependent, area covered by invading cells
How it was run: (§1)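 Primary-cell spheroids were embedded in 50% Matrigel and exposed to test compound. Invasion was followed over time as the area covered by invading cells, by image thresholding. Values are mean area in pixels ± SEM. Groups were compared by ANOVA with Tukey's test.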

rat AT1R = conditions: read-out: IC50 at rat AT1R; cited from earlier work
[5] = test system: TB48, TB77, GBM96 spheroids; assay: 3D spheroid growth, CCK8; assay type: cell-based, human; conditions: 10, 30, 50 μM, CCK8 9 d posttreatment
How it was run: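 TB48, TB77 and GBM96 primary cells grown as 3D spheroids were exposed to test compound at 10, 30 and 50 μM. Growth was read by CCK8 9 d posttreatment. Values are mean A450 normalised to untreated control ± SEM. Groups were compared by ANOVA with Tukey's test.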

TB77 cells [6] = assay: Muse Annexin V & Dead Cell Assay; assay type: cell-based, human; conditions: 10, 30, 50 μM; 24, 48, 72 h; time and dose dependent
TB77 cells [7] = assay: TB77 proliferation, CCK8; assay type: cell-based, human; conditions: 1, 10, 30 μM, 1% serum, CCK8 9 d posttreatment; P = 0.0011
hCMEC/D3 = assay: Endothelial cell tube formation with GBM-conditioned media; assay type: cell-based, human; conditions: 6-h incubation with media of TB77 treated with 30 μM EMA401
How it was run: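 Conditioned media came from untreated TB77 cells or TB77 treated with 10 μM AT1R antagonist and 30 μM test compound. hCMEC/D3 endothelial cells were incubated in these media for 6 h. Read-outs were total segment length (pixels) and number of meshes, as mean ± SEM. Groups were compared by ANOVA with Tukey's multiple comparisons.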

TB48 spheroids = assay: Spheroid invasion in 50% Matrigel; assay type: cell-based, human; conditions: TB48, 30 μM
How it was run: as §1

GBM31 = assay: Proliferation of GBM31; assay type: cell-based, human; conditions: 1, 10, 30 μM, 1% serum, CCK8 9 d
How it was run: (§2)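 Primary GBM explants in 1% serum were exposed to test compound at 1, 10 and 30 μM. Viability was read by CCK8 9 d posttreatment. Values are mean A450 normalised to untreated control ± SEM.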

TB77 cells [8] = assay: RNA sequencing, whole-transcriptome analysis; assay type: cell-based, human; conditions: 30 µM, 24 h; for number of differentially expressed genes vs untreated control: P < 0.01; for number of unique differentially expressed genes: not shared with the other antagonist
[9] = test system: caspase-3/7 in TB77 cells; assay: Caspase-Glo 3/7 Assay; assay type: cell-based, human; conditions: 30 μM
TB77 cells [10] = assay: Cell cycle, propidium iodide flow cytometry; assay type: cell-based, human; conditions: 10, 30, 50 μM
[11] = cited from earlier work
[12] = test system: TB26, TB43, TB48, GBM59, GBM96 primary GBM cultures; assay: Proliferation of AGTR2-expressing primary GBM cultures, CCK8; assay type: cell-based, human; conditions: GBM59, 1% serum, CCK8 9 d
How it was run: as §2

AT2R = conditions: cited from earlier work; for Kd: read-out: KD (Dissociation constant) for AT2R
[13] = test system: 8MG, TB26, TB77 GBM cells; assay: Growth of AT2R-expressing GBM cells with AngII and antagonists, low serum; assay type: cell-based, human; conditions: 1% FBS, 6 d; for effect of antagonist on AngII-enhanced growth: antagonist 10 μM + 10 nM AngII
How it was run: (§3)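 Cells in 1% FBS received 10 nM AngII, AT1R or AT2R antagonists at 10 μM, each antagonist plus AngII, or both antagonists together. Established lines were read by SRB staining and primary cultures by CCK8, 6 d posttreatment. Values are mean absorbance normalised to untreated control ± SEM. Groups were compared by ANOVA with Tukey's test.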

GBM59 = assay: TMZ sensitivity of primary GBM cells, SRB; assay type: cell-based, human; conditions: TMZ 2-512 μM, 10% FBS, SRB after 9 days
TB82 = assay: Growth of GBM cells expressing AT1R but not AT2R with AngII, low serum; assay type: cell-based, human; conditions: 10 nM AngII, 1% FBS, 6 d
How it was run: as §3

COc1ccc2c(c1OCc1ccccc1)C[C@@H](C(=O)OCC(=O)NCCCC[C@H](NC(=O)CNC(=O)[C@H](CCCNC(=N)N)NC(=O)[C@H](CO)NC(=O)CNC(=O)CNC(=O)[C@H](Cc1ccc(O)cc1)NC(=O)[C@H](Cc1ccccc1)NC(=O)[C@H](Cc1ccccc1)NC(=O)[C@@H](NC(=O)COC(=O)[C@@H]1Cc3c(ccc(OC)c3OCc3ccccc3)CN1C(=O)C(c1ccccc1)c1ccccc1)[C@@H](C)O)C(=O)N[C@@H](CCCNC(=N)N)C(=O)N[C@@H](CC(N)=O)C(=O)N[C@@H](CC(N)=O)C(=O)N[C@@H](Cc1ccccc1)C(=O)N[C@@H](CCCCNC(=O)COC(=O)[C@@H]1Cc3c(ccc(OC)c3OCc3ccccc3)CN1C(=O)C(c1ccccc1)c1ccccc1)C(=O)N[C@H](C(=O)N[C@@H](CCC(=O)O)C(=O)N[C@@H](CCC(=O)O)C(=O)N[C@@H](Cc1ccc(O)cc1)C(=O)O)[C@@H](C)O)N(C(=O)C(c1ccccc1)c1ccccc1)C2 [A3E]
reduction of tumor size vs vehicle control (U87-GFP/luc tumors [1]; A3E 25.88 mg/kg i.p. daily for 14 d, bioluminescent imaging (IVIS), n = 6): 40% | integrin β3 staining (angiogenesis) of tumor sections (U87-GFP/luc tumors [1]; n = 2, P = 0.17): reduction in integrin-β3 staining | apoptosis, TUNEL assay of tumor sections (U87-GFP/luc tumors [1]; n = 3, P = 0.056): apoptosis was enhanced | tumor area, H&E staining, vs saline group (U87-GFP/luc tumors [1]; n = 5, P = 0.084): consistently smaller | toxicity by body weight (U87-GFP/luc tumors [1]; subcutaneous or intracranial models, no significant weight loss over the study): no detectable toxicity | EMA401 metabolite (peak at 3.7 min, m/z 314) in brain samples [2]: not detected | antiproliferative effect compared with EMA401 ([3]; A3E 10 μM vs EMA401 30 μM, 1% serum, CCK8 9 d): equivalent inhibition to native EMA401 at a three-fold lower dose | sensitivity of GBM96 ([3]; EMA401 30 μM): especially sensitive | tumor size, volume and weight vs vehicle- or EMA401-treated groups (U87-GFP/luc tumors [4]; A3E 25.88 mg/kg i.p. daily, 21 d, NSG mice): significantly smaller size | efficacy compared with TMZ (U87-GFP/luc tumors [4]; A3E 25.88 mg/kg, TMZ 30 mg/kg, i.p. daily): slightly more effective than TMZ, though this was not significant

COc1ccc2c(c1OCc1ccccc1)C[C@@H](C(=O)O)N(C(=O)C(c1ccccc1)c1ccccc1)C2 [EMA401]
spheroid invasiveness (GBM96 spheroids): significantly reduced the invasiveness | IC50 (rat AT1R): 408 µM | spheroid growth sensitivity [5]: sensitive | early apoptotic cells (TB77 cells [6]): significant increase in early apoptotic cells | growth inhibition compared with PD123319 (TB77 cells [7]): significantly more potent growth inhibition than PD123319 | EMA401 metabolite (peak at 3.7 min, m/z 314) in brain samples [2]: a metabolite was identified | total segment length of endothelial tubes (hCMEC/D3): significantly reduced | spheroid invasiveness (TB48 spheroids): significantly reduced | sensitivity of GBM31 to growth inhibition (GBM31): insensitive | number of differentially expressed genes vs untreated control (TB77 cells [8]): 5,498 genes | down-regulation of FGF18 (TB77 cells [8]; RNA-seq): 2.7 fold | down-regulation of G6PD (TB77 cells [8]; RNA-seq): 1.26 fold | down-regulation of PDK2 (TB77 cells [8]; RNA-seq): 1.29 fold | down-regulation of PDK4 (TB77 cells [8]; RNA-seq): 1.29 fold | down-regulation of PIDD1 (TB77 cells [8]; RNA-seq): 1.3 fold | down-regulation of TKT (TB77 cells [8]; RNA-seq): 1.33 fold | up-regulation of CASP3 (TB77 cells [8]; RNA-seq): 1.43 fold | up-regulation of MAP2K3 (TB77 cells [8]; RNA-seq): 1.7 fold | up-regulation of NFKB2 (TB77 cells [8]; RNA-seq): 1.5 fold | up-regulation of RelB (TB77 cells [8]; RNA-seq): 2.4 fold | up-regulation of TNFRSF21 (TB77 cells [8]; RNA-seq): 1.5 fold | number of unique differentially expressed genes (TB77 cells [8]): 4,211 genes | enhancement of caspase-3/7 activation ([9]; 24 h, luminescence, P < 0.0001): 30% | caspase-3/7 activation ([9]; 48 h): returned to baseline levels | cell-cycle parameters (TB77 cells [10]): No changes in cell-cycle parameters | antiproliferative potency compared with TMZ ([3]; EMA401 30 μM, TMZ 30 μM, 1% serum, CCK8 9 d): greater potency than TMZ | sensitivity of GBM96 ([3]; EMA401 30 μM): especially sensitive | blood-brain barrier penetration [11]: inability of EMA401 to penetrate the blood–brain barrier | growth inhibition of TMZ-insensitive GBM59 [12]: efficiently inhibited

Cc1cc(Cn2cnc3c2C[C@@H](C(=O)O)N(C(=O)C(c2ccccc2)c2ccccc2)C3)ccc1N(C)C [PD123319]
IC50 (rat AT1R): 210 µM | number of differentially expressed genes vs untreated control (TB77 cells [8]): 2,195 genes | number of unique differentially expressed genes (TB77 cells [8]): 908 genes | Kd (AT2R): 0.0717 µM | proliferation in the absence of exogenous AngII ([13]; 10 μM, significant in 8MG and TB77): inhibited the proliferation | effect of antagonist on AngII-enhanced growth [13]: blocked the enhanced growth

Cn1nnc2c(C(N)=O)ncn2c1=O [TMZ, temozolomide]
sensitivity of GBM59 to TMZ (GBM59): insensitive

CCCCc1nc(Cl)c(CO)n1Cc1ccc(-c2ccccc2-c2nn[nH]n2)cc1 [losartan]
effect of antagonist on AngII-enhanced growth [13]: no effects were observed

angiotensin II (DRVYIHPF; Angiotensin-2; UniProt P01019 25-32, looked up) [AngII]
selectivity for AT2R over AT1R (AT2R): 10 fold | Kd (AT2R): 0.0016 µM | cell growth with exogenous AngII (TB82): minimally increased | cell growth with exogenous AngII ([13]; 10 nM AngII, SRB or CCK8): significantly enhanced
